CXCR6 block: CXCR6 (human) receptor inhibition; O00574; CHO-K1 PathHunter CXCR6 beta-arrestin, luminescence; inhibition, % at 20 µM; 360,000 tested, 0.36% active; in the data active = inhibition above about 34%, passing the limit was not always enough;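 note: antagonist mode with CXCL16 agonist at 10 nM final; 0% = 10 nM CXCL16 with DMSO and 100% = unstimulated wells without agonist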
APJ ag: APJ receptor agonism; P35414; CHO-K1 APJ PathHunter beta-arrestin, luminescence; 0% DMSO wells, 100% apelin; activation, % at 20 µM; 330,000 tested, 0.11% active;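 active = activation more than six SD over the plate average, tested at 20 µM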;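 note: 0% = DMSO alone and 100% = apelin-13 at 10 nM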
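system = engineered CHO-K1 APJ arrestin reporter cells | input = 1000 cells per well | timing = overnight seeding, 90 min compound at 25 °C, 1 h detection | measured by = enzyme-fragment complementation luminescence | read-out = beta-arrestin recruitment to APJ as agonist activity, luminescent signal | control set = negative DMSO alone, positive Apelin-13 at 10 nM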
APJ antag: antagonists of human APJ apelin receptor | P35414 | CHO-K1 APJ beta-arrestin complementation, luminescence | inhibition, % at 20 µM | 330,000 tested, 0.32% active;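 active = inhibition above about 40% at 20 µM, limit read from the data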;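 note: cells challenged with 10 nM apelin-13 agonist together with compound; plate controls were apelin-13 plus DMSO wells for no effect and DMSO wells lacking apelin-13 for full effect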
EBI2 antag: EBI2 (human) antagonism | 360,000 tested, 0.81% active | EBI2 beta-arrestin recruitment, luminescence, 7a,25-OHC stimulated | inhibition, % at 5 µM; in the data active = inhibition above about 38%;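 note: enzyme fragment complementation signal reports receptor beta-arrestin coupling in cells; 0% = agonist plus DMSO wells and 100% = wells without agonist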
CCR6 antagonist: CCR6 (human) receptor antagonism | P51684 | CHO-K1 CCR6 PathHunter beta-arrestin, luminescence, CCL20-stimulated | inhibition, % at 20 µM | 340,000 tested, 0.49% active | AID 493098;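 active = compounds whose inhibition of the agonist-driven luminescence signal at 20 µM reaches about 50%, limit read from the data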;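 note: cells stimulated with CCL20 at 14 nM final; plate controls were DMSO with CCL20 for no effect and DMSO without agonist for full effect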
Target sequence (P51684 whole entry, looked up): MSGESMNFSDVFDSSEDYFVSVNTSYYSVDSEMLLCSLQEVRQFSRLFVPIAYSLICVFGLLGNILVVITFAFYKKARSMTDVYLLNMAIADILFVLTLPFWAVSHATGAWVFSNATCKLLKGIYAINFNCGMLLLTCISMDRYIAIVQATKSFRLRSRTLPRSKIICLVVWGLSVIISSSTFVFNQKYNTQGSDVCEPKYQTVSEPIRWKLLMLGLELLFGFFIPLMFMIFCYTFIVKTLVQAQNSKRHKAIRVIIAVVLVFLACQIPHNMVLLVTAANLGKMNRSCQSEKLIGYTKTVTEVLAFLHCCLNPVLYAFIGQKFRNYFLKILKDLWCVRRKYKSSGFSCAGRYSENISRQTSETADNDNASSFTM
APJ antag confirm: APJ receptor antagonism confirmation | shares compounds with APJ antag | APJ beta-arrestin recruitment, luminescence, antagonist mode | inhibition, % at 20 µM | 950 tested, 66% active | AID 2766; in the data active = inhibition above about 50%
Active calls of the source: *; · = no result shown. This is a sample that favours compounds with a hit; in the whole collection about 1.5% have one here.

SMILES	CXCR6 block	APJ ag	APJ antag	EBI2 antag	CCR6 antagonist	APJ antag confirm
CC(C)c1ccc(NC2CCCN(C(=O)CCc3cnn(C)c3)C2)cc1 (centres undefined)	-7	8	9	1	-3	·
CCN1C[C@@H]2[C@@H]3C(=O)N(C)C(=O)[C@@H]3[C@](C)(C1=O)N2C(=O)c1ccc(F)cc1	-4	·	·	-8	4	·
Cc1ccc(F)cc1NC(=O)N1c2ccccc2NC(=O)CC1C (centres undefined)	5	-5	3	3	9	·
Cc1cc(C)c2sc(N(CCCN(C)C)C(=O)c3ccc(S(=O)(=O)N4CCCc5ccccc54)cc3)nc2c1	19	-3	47*	0	14	57*
COc1cccc(-n2cnnc2SC(C)C(=O)NC2CCCC2)c1 (centres undefined)	5	1	-5	-10	3	·
CCN(CC)S(=O)(=O)c1ccc2oc(SCC(=O)Nc3cc(C)on3)nc2c1	12	-10	43*	6	·	53*
Cc1ccc(C(=O)COC(=O)C2CC3CCCC(C2)C3=O)cc1[N+](=O)[O-] (centres undefined)	18	-9	43*	-2	25	22
CC1CN(S(=O)(=O)c2cc(C(=O)N(C)Cc3cccs3)ccc2Cl)CC(C)O1 (centres undefined)	2	0	-5	-10	7	·
CC1(C)Oc2ccc3ccc(=O)oc3c2/C(=C/NNC(N)=O)C1=O	35	-10	50*	8	71*	62*
CC1=C/C(=C(/c2ccc(O)c(C)c2)c2ccccc2S(=O)(=O)O)C=CC1=O	41*	-9	46*	5	55*	59*
O=C1CSC(c2ccccc2Cl)N1 (centres undefined)	4	-1	-12	-9	9	·
Oc1ccccc1N=Nc1nc(-c2ccccc2)c(-c2ccccc2)[nH]1	33	-12	62*	0	70*	104*
Cc1ccc(C(=O)COC(=O)CNC(=O)Cc2ccccc2)cc1[N+](=O)[O-]	26	-10	45*	-2	68*	62*
O=C(Nc1nc(-c2ccccn2)cs1)c1cc(Cl)ccc1[N+](=O)[O-]	59*	-8	72*	40*	77*	97*
Cc1cccc(C(=O)N2CCNC(=O)C2CC(=O)Nc2cccc(Cl)c2)c1 (centres undefined)	2	-4	8	-2	12	·
O=C1OC(c2ccc(F)cc2)=C/C1=C\c1ccc(O)cc1	35	-6	43*	14	52*	74*
Oc1ccc2ccccc2c1N=Nc1ccccc1F	11	-2	-8	-4	33	·
COc1ccccc1/C=C/C(=O)Oc1cccc2cccnc12	3	-3	1	0	13	·
CCOC(=O)C1=C(C)NC(=O)NC1c1c(C)nn(-c2ccccc2)c1Cl (centres undefined)	1	1	44*	-7	3	14
COc1ccccc1-c1nnc(SCC(=O)Nc2ccc3[nH]c(=O)[nH]c3c2)n1N	-5	0	-2	2	-6	·
Cc1cc(C)c2c(CN3CCCCCCC3)cc(=O)oc2c1	3	·	·	-1	·	·
O=C1OCC(CO)(CO)N=C1NNc1ccccc1[N+](=O)[O-]	-4	-5	-3	8	4	·
COc1ccc(NC(=O)CCCn2nc(C)c3c(C)n(-c4ccccc4)nc3c2=O)cc1	10	3	15	4	8	·
CC(O)(c1ccc(F)c(F)c1)c1nc(-c2cccc(C#N)c2)cs1 (centres undefined)	-7	·	·	14	·	·
O=C(CN1CCN(S(=O)(=O)c2ccccc2)CC1)N1CCc2ccccc21	2	-4	-3	-8	13	·
SMILES	CXCR6 block	APJ ag	APJ antag	EBI2 antag	CCR6 antagonist	APJ antag confirm
CCOC(=O)c1c(SC)n(-c2ccccc2)c(=S)n(-c2ccccc2)c1=O	8	·	·	-8	10	·
O=c1ccc2c(-c3ccccc3)c3ccc(O)cc3oc-2c1	-1	0	0	3	11	·
CC(/C=N/n1c(C2CCCCC2)n[nH]c1=S)=C\c1ccccc1	12	-5	47*	2	33	78*
COc1cc(/C=C2\SC(=S)N(NC(=O)c3ccccc3OC)C2=O)ccc1O	50*	-11	66*	25	66*	100*
O=C(Cc1ccc(F)cc1)OCC(=O)c1cc2ccccc2o1	11	-12	77*	-5	89*	90*
O=C1/C(=C\c2ccc(O)c(O)c2)SC(=S)N1Cc1ccccc1	52*	-8	56*	15	71*	100*
COc1cccc(Nc2ccc([N+](=O)[O-])c3nonc23)c1	18	-6	41*	-8	47	68*
Cc1ccccc1-c1nnc(SCC(=O)N(C)C2CCS(=O)(=O)C2)n1C (centres undefined)	6	-3	-1	1	8	·
COc1ccccc1NC(=O)CCC(=O)OCC(=O)c1ccc(C)c([N+](=O)[O-])c1	33	-23	50*	11	35	62*
O=C(NCc1ccc2c(c1)OCO2)C1CCCN1C(=O)Nc1ccc(Cl)cc1 (centres undefined)	3	-2	-19	-9	12	·
COc1cc(/C=C2\SC(=O)N(c3cccc(Cl)c3)C2=O)cc([N+](=O)[O-])c1O	35	-9	48*	18	68*	59*
CCc1ccc(N2CC(C(=O)Nc3nnc(CC)s3)CC2=O)cc1 (centres undefined)	-7	-2	62*	-2	3	25
Cc1ccc(C(=O)CNc2cccc([N+](=O)[O-])c2)cc1	13	-4	55*	22	22	39
O=C(CNC(=O)c1ccc(Br)o1)NC1CCCCC1	-1	-4	1	5	6	·
Cc1ccccc1N1C(=O)c2sc3nc4c(c(=O)n3c2C1=O)CCC4	4	-1	12	-3	-3	·
CCCCNC(=O)C1(C)CCN1C(=O)c1sccc1C (centres undefined)	2	·	·	-10	·	·
O=C(C1CCN(S(=O)(=O)c2cnc[nH]2)CC1)N1CCn2c1nc1ccccc12	56*	-14	61*	35	67*	101*
NC(=O)c1sc2nc3c(c(-c4ccc(Cl)cc4)c2c1N)CCCC3	4	-9	52*	25	14	18
Cc1ccc(O)c(N=Cc2cc(Cc3ccccc3)cc([N+](=O)[O-])c2O)c1	25	-1	-13	-8	29	·
O=C(COc1ccccc1)OCC(=O)c1ccc(S(=O)(=O)N2CCCCC2)cc1	42*	-7	85*	14	68*	116*
CN1CCCC(OC(=O)c2cc(Br)ccc2Cl)C1 (centres undefined)	0	-4	51*	3	16	35
Cn1c(O)c(N=Nc2nc(-c3ccccc3)cs2)c2ccccc21	34	-7	50*	26	61*	62*
Cc1cc(C)c2ccc(N)nc2c1O	49*	-9	51*	-31	62*	59*
Cc1ccc(NS(=O)(=O)c2cc([N+](=O)[O-])ccc2N/N=C/c2sc(N3CCOCC3)nc2-c2ccccc2)c(C)c1	49*	-9	68*	5	60*	119*

High-throughput results deposited in PubChem BioAssay by Sanford-Burnham Center for Chemical Genomics.
